According to ChEMBL document CHEMBL3774321, “Systematic diversification of benzylidene heterocycles yields novel inhibitor scaffolds selective for Dyrk1A, Clk1 and CK2” (Eur J Med Chem, 2016):

How the values were obtained:
[1] = biological target: T1, Dual specificity tyrosine-phosphorylation-regulated kinase 1A (Homo sapiens, UniProt Q13627); assay: Inhibition of tetracycline-inducible EGFP-DYRK1A (unknown origin) expressed in HEK293 cells coexpressing full length human EGFP-tau protein assessed as reduction in tau-Thr212 phosphorylation incubated overnight by immunoblotting assay
[2] = biological target: Protein kinase C beta type (Homo sapiens, UniProt P05771); assay: Inhibition of PKCbeta (unknown origin) incubated for 15 mins in presence of [gamma-32P]ATP
Chain of Protein kinase C beta type (P05771 whole entry): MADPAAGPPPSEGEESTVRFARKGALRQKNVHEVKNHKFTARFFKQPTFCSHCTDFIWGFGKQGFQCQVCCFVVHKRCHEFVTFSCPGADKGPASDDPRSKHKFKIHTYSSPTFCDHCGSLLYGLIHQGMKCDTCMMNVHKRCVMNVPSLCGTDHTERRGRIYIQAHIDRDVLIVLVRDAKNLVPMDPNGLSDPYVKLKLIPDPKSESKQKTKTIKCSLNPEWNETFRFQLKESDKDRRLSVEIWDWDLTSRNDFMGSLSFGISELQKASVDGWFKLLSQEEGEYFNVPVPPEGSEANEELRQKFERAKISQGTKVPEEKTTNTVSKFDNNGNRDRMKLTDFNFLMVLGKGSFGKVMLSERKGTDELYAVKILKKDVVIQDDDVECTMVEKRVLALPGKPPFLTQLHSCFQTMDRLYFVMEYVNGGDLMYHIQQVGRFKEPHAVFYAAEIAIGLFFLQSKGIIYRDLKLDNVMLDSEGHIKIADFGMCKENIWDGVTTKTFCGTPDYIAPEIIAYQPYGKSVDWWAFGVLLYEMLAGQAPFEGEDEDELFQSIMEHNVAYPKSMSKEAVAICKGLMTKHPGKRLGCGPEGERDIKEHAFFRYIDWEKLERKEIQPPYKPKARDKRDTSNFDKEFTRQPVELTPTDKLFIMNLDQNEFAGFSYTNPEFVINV
Procedure, shortened: (§1)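 Purified recombinant kinase assayed with 100 μM ATP. Values averaged from at least two independent determinations.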

[3] = biological target: T2, Phosphatidylinositol 4,5-bisphosphate 3-kinase catalytic subunit alpha isoform (Homo sapiens, UniProt P42336); assay: Inhibition of PI3K p110alpha (unknown origin) at 5 uM relative to control
T2 sequence (P42336 whole entry, the tested form may be a part, canonical isoform): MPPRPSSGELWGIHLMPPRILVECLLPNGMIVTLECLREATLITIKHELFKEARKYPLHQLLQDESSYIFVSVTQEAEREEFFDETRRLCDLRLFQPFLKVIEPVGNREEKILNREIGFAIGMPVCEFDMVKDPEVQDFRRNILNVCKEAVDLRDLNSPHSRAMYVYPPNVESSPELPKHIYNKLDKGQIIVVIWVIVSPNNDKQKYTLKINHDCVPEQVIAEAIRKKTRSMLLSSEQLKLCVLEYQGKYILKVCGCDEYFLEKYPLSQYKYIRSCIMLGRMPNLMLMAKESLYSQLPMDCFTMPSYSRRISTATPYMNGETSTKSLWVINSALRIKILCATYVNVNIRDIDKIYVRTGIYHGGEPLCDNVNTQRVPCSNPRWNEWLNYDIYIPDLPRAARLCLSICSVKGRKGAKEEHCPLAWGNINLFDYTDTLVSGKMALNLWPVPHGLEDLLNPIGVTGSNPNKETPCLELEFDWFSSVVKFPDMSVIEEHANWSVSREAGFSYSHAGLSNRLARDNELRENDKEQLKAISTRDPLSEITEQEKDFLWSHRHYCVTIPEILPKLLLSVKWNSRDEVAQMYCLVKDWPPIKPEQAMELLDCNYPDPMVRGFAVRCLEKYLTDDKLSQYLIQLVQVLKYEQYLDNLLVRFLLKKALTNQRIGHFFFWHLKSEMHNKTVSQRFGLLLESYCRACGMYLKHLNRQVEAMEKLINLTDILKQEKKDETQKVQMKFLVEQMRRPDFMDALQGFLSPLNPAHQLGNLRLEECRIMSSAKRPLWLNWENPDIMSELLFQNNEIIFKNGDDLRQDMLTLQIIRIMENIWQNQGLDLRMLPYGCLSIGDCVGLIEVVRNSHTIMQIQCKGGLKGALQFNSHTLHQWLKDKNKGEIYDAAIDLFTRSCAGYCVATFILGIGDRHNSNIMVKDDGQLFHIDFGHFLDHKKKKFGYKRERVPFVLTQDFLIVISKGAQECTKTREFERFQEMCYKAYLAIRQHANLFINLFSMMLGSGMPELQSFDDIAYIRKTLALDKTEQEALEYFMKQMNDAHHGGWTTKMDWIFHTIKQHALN

[4] = biological target: T1, Dual specificity tyrosine-phosphorylation-regulated kinase 1A; assay: Inhibition of recombinant human N-terminal His6-tagged DYRK1A catalytic domain expressed in Escherichia coli BL21(DE3) cells using KKISGRLSPIMTEQ-NH2 as substrate incubated for 15 mins in presence of [gamma-32P]ATP
[5] = biological target: Dual specificity tyrosine-phosphorylation-regulated kinase 1B (Homo sapiens, UniProt Q9Y463); assay: Inhibition of full length recombinant human GST-tagged DYRK1B expressed in insect cells using KKISGRLSPIMTEQ-NH2 as substrate incubated for 15 mins in presence of [gamma-32P]ATP
Chain of Dual specificity tyrosine-phosphorylation-regulated kinase 1B (Q9Y463 whole entry, canonical isoform): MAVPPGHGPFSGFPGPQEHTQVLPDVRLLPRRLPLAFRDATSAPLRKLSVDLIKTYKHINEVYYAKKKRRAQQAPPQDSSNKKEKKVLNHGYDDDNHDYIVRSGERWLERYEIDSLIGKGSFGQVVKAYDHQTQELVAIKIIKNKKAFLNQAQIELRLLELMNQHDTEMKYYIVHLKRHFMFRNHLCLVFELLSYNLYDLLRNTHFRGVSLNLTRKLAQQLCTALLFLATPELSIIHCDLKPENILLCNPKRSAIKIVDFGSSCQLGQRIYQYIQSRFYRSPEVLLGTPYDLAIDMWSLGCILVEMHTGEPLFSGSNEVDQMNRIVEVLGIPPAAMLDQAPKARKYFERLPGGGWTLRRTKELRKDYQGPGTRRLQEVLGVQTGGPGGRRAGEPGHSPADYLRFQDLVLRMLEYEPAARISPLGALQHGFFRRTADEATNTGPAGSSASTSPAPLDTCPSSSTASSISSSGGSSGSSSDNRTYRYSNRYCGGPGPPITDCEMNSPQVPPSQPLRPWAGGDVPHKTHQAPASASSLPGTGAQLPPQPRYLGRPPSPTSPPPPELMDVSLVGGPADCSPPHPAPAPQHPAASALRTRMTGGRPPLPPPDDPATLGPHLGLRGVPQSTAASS

[6] = biological target: T2, Phosphatidylinositol 4,5-bisphosphate 3-kinase catalytic subunit alpha isoform; assay: Inhibition of PI3K p110alpha (unknown origin)
[7] = Half life in rat plasma at 1 uM by LC-MS/MS analysis; type: ADME, cell-free
Procedure, shortened: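 Pooled heparinized rat plasma incubated with 1 μM compound at 37 °C, sampled at 0, 5, 15, 30, 60 and 120 min. Reaction stopped with 5 volumes cold acetonitrile containing internal standard. Remaining compound quantified by LC-MS/MS. Half-life given as mean of two experiments.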

Casein kinase II = Casein kinase II (Homo sapiens, UniProt P19784+P67870+P68400); assay: Inhibition of CK2 (unknown origin) using RRRDDDSDDD-NH2 as susbtrate incubated for 15 mins in presence of [gamma-32P]ATP; type: protein-complex assay
Chain of Casein kinase II (P67870 whole entry, the tested form may be a part): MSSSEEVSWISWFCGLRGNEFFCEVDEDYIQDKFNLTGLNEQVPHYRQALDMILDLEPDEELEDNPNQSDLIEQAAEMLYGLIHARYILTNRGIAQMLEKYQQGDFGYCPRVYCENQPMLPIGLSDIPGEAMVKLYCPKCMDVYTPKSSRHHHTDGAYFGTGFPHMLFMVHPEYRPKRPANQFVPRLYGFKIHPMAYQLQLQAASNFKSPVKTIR
Chain of Casein kinase II (P68400 whole entry, the tested form may be a part): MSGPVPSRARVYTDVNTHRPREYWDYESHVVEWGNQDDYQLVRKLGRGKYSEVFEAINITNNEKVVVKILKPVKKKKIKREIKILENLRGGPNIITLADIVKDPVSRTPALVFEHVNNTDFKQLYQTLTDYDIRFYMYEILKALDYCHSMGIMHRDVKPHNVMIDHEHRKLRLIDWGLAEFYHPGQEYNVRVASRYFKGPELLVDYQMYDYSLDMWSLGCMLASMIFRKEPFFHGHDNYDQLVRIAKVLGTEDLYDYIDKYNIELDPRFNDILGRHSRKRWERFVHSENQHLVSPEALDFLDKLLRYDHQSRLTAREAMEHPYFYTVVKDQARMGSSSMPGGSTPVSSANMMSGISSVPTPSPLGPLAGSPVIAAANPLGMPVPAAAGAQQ
Chain of Casein kinase II (P19784 whole entry, the tested form may be a part): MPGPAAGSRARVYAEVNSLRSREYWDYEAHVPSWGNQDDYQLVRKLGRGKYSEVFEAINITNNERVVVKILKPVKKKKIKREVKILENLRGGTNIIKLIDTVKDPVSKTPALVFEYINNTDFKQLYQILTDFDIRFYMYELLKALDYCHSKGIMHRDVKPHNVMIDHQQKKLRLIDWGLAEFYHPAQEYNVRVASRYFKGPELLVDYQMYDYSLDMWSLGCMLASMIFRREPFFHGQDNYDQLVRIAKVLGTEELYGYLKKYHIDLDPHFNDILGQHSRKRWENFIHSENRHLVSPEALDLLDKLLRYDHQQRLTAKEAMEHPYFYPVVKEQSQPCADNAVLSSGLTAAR

[8] = biological target: Dual specificity protein kinase CLK1 (Homo sapiens, UniProt P49759); assay: Inhibition of recombinant human GST-tagged CLK1 catalytic domain (129 to 484 residues) expressed in Escherichia coli using GRSRSRSRSRSRSRSR as substrate incubated for 15 mins in presence of [gamma-32P]ATP
Chain of Dual specificity protein kinase CLK1 (P49759 whole entry, the tested form may be a part): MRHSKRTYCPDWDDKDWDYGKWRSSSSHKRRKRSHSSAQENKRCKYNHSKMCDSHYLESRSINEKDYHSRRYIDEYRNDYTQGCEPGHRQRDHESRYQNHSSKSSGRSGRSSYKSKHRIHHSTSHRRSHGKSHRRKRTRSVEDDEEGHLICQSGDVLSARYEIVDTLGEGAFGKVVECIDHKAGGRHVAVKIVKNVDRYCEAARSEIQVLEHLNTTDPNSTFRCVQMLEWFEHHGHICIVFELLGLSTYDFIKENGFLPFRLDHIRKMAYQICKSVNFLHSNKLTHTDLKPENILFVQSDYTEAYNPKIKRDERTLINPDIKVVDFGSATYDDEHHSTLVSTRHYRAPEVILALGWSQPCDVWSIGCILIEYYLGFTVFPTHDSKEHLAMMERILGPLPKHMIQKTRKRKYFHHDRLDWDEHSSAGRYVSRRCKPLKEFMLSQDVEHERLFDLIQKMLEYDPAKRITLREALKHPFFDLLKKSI
Procedure, shortened: (§2)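 Purified recombinant kinase with 100 µM ATP. IC50 values are averages of at least two independent determinations.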

[9] = biological target: T3, Phosphatidylinositol 4,5-bisphosphate 3-kinase catalytic subunit gamma isoform (Homo sapiens, UniProt P48736); assay: Inhibition of PI3K p110gamma (unknown origin) at 5 uM relative to control
[10] = biological target: Epidermal growth factor receptor (Homo sapiens, UniProt P00533); assay: Inhibition of EGFR (unknown origin) incubated for 15 mins in presence of [gamma-32P]ATP; settings: read-out: IC50
Chain of Epidermal growth factor receptor (P00533 whole entry): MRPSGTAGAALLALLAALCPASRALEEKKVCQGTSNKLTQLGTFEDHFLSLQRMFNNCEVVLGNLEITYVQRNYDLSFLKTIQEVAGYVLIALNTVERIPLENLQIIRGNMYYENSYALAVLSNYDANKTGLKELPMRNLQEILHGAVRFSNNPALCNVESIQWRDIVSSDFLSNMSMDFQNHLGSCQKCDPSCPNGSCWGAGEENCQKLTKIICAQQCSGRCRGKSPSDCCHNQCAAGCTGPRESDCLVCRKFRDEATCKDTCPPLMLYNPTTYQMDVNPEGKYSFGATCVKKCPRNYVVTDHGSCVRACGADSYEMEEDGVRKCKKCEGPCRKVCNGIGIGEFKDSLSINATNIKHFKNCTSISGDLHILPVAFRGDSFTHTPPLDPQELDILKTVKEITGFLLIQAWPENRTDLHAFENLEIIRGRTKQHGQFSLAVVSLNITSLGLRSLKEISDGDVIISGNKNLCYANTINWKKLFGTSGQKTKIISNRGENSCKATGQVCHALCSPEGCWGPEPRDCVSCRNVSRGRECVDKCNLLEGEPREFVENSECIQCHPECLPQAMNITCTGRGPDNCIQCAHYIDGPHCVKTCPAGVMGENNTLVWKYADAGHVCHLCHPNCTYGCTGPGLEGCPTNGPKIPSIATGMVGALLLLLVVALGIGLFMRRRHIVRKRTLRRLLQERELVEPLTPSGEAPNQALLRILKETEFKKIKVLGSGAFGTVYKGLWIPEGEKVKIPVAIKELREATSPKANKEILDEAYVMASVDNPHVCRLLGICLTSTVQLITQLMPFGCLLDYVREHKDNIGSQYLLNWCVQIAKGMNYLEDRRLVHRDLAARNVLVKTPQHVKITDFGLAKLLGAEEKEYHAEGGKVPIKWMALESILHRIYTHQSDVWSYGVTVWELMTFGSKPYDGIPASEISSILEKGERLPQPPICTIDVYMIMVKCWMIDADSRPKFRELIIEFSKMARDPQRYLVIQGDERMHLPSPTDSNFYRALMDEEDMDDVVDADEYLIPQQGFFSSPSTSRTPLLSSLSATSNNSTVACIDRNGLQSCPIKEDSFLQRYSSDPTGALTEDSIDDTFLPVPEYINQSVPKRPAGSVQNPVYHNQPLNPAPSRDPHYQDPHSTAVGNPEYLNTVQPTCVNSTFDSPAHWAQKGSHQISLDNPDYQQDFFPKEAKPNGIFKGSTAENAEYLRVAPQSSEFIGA
Procedure, shortened: as §1

[11] = biological target: T4, Dual specificity tyrosine-phosphorylation-regulated kinase 2 (Homo sapiens, UniProt Q92630); assay: Inhibition of recombinant human N-terminal GST-tagged DYRK2 expressed in Escherichia coli BL21(DE3) cells using KKISGRLSPIMTEQ-NH2 as substrate incubated for 15 mins in presence of [gamma-32P]ATP; settings: read-out: IC50
T4 sequence (Q92630 whole entry): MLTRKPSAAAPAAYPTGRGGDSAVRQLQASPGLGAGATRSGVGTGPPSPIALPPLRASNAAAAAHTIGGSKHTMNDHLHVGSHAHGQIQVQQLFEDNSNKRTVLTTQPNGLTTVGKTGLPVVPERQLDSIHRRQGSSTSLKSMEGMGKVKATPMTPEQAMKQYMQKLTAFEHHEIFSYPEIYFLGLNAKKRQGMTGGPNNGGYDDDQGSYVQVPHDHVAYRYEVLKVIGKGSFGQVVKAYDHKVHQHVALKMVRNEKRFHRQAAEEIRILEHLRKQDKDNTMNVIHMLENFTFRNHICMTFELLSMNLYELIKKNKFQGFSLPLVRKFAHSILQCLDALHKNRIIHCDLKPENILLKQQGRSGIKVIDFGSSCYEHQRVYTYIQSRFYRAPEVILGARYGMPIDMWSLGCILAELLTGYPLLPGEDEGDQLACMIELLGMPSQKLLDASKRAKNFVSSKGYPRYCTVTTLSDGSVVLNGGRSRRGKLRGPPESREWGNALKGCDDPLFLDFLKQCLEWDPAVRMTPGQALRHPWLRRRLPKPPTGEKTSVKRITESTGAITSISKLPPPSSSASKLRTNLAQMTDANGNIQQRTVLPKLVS
Procedure, shortened: as §2

[12] = biological target: T2, Phosphatidylinositol 4,5-bisphosphate 3-kinase catalytic subunit alpha isoform; assay: Inhibition of PI3K p110alpha (unknown origin) at 1 uM relative to control
Procedure, shortened: (§3)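 Single-point screen at 1 μM compound. Percent inhibition is the mean of two separate measurements, each run in duplicate.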

[13] = biological target: T3, Phosphatidylinositol 4,5-bisphosphate 3-kinase catalytic subunit gamma isoform; assay: Inhibition of PI3K p110gamma (unknown origin)
[14] = biological target: T3, Phosphatidylinositol 4,5-bisphosphate 3-kinase catalytic subunit gamma isoform; assay: Inhibition of PI3K p110gamma (unknown origin) at 1 uM relative to control
Procedure, shortened: as §3

| IC50 [1] | IC50 [2] | inhibition [3] | IC50 [4] | IC50 [5] | IC50 [6] | half-life at 1 µM [7] | IC50 (Casein kinase II) | IC50 [8] | inhibition [9] | IC50 [10] | IC50 [11] | inhibition [12] | IC50 [13] | IC50 ([2]; read-out: IC50) | inhibition [14] | Structure (SMILES) |
| --- | --- | --- | --- | --- | --- | --- | --- | --- | --- | --- | --- | --- | --- | --- | --- | --- |
| 2100 nM | Not Active | 84% | 170 nM | 2640 nM | 650 nM | > 2 h | > 10000 nM | > 10000 nM | 75% | > 10000 nM | 430 nM | – | – | – | – | CC1C/C(=C\c2ccc3c(c2)CCO3)C(=O)O1 (stereo not drawn) |
| 2100 nM | – | – | 40 nM | 70 nM | 2.2 nM | 1.68 h | 60 nM | 100 nM | – | > 10000 nM | 200 nM | 98% | 2.3 nM | 9200 nM | 97% | O=C1NC(=S)S/C1=C\c1ccc2ncsc2c1 |
| 200 nM | Not Active | 90% | 130 nM | 1050 nM | – | 3.1 h | > 10000 nM | > 10000 nM | 79% | > 10000 nM | 60 nM | – | – | – | – | O=C1OCC/C1=C\c1ccc2ncsc2c1 |
| 1400 nM | – | – | 20 nM | 60 nM | 2.6 nM | – | 40 nM | 200 nM | – | > 10000 nM | 60 nM | 100% | 2.3 nM | > 10000 nM | 97% | O=C1NC(=S)S/C1=C\c1ccc2ncccc2c1 |
